In ChEMBL document CHEMBL1157645, “Synthesis of 2-(thienyl-2-yl or -3-yl)-4-furyl-6-aryl pyridine derivatives and evaluation of their topoisomerase I and II inhibitory activity, cytotoxicity, and structure-activity relationship” (Bioorg Med Chem, 2010):

Experiments:
[1] = tested on: HCT-15; assay: Cytotoxicity against human HCT15 cells in presence of 10% fetal bovine serum; type: functional, cell-based
In short: (§1)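 Cells cultured per supplier's instructions and seeded at 2–4 × 10⁴ cells per well. On day 2 the medium was replaced with medium containing graded compound concentrations. On day 4 cell counting kit-8 was added for a further 4 h, and absorbance was read at 450 nm. Values are 50% inhibitory concentrations, given as mean from three experiments run in triplicate.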

[2] = tested on: HeLa; assay: Cytotoxicity against human HeLa cells in presence of 10% fetal bovine serum; type: functional, cell-based; in short: as §1
[3] = target: DNA topoisomerase 2-alpha (Homo sapiens) (UniProt P11388); assay: Inhibition of human recombinant DNA topoisomerase 2 assessed as inhibition of relaxation of supercoiled pBR322 DNA at 100 uM by agarose gel electrophoresis
In short: (§2)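 pBR322 DNA was incubated with two units of human topo IIα, with or without compound (DMSO stocks at 20 mM), in 10 mM Tris–HCl pH 7.9 with 50 mM NaCl, 5 mM MgCl₂, 1 mM EDTA, 1 mM ATP and BSA, for 30 min at 30 °C. The reaction was stopped with EDTA and run on 1% agarose in TAE at 25 V for 4 h. Gels were stained with ethidium bromide, and supercoiled DNA was quantified under UV.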

[4] = target: T1, DNA topoisomerase 1 (Homo sapiens) (UniProt P11387); assay: Inhibition of human recombinant topoisomerase 1 assessed as inhibition of relaxation of supercoiled pBR322 DNA at 100 uM by agarose gel electrophoresis
T1 sequence (whole entry): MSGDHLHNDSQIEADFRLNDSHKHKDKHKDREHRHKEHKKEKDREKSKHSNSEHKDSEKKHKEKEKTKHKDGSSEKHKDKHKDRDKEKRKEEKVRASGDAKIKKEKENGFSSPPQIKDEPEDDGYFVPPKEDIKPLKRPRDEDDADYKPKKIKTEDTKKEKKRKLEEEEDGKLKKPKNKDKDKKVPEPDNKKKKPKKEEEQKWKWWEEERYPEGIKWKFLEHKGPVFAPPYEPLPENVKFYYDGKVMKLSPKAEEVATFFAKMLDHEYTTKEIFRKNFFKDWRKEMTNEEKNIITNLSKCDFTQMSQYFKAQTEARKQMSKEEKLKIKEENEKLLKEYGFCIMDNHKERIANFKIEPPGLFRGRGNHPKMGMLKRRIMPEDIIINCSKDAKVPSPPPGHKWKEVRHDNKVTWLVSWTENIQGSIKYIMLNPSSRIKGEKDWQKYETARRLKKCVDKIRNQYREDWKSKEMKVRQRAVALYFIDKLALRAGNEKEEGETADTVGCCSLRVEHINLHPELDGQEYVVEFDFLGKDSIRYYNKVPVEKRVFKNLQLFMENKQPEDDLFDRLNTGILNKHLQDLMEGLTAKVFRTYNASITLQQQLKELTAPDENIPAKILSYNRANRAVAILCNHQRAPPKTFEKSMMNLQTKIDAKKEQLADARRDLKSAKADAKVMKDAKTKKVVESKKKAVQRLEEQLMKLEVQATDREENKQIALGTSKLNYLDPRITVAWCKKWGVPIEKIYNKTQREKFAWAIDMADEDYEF
In short: (§3)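 100 ng pBR322 DNA was incubated with 0.4 units of recombinant human topo I, with or without compound (DMSO stocks at 20 mM), for 30 min at 37 °C in 10 mM Tris–HCl pH 7.9, 150 mM NaCl, 0.1% BSA, 1 mM spermidine and 5% glycerol. The reaction was stopped with sarkosyl/bromophenol blue/glycerol and run on 1% agarose in TAE at 15 V for 7 h. Relaxation was read from ethidium bromide staining.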

[5] = target: DNA topoisomerase 2-alpha (Homo sapiens) (UniProt P11388); assay: Inhibition of human recombinant DNA topoisomerase 2 assessed as inhibition of relaxation of supercoiled pBR322 DNA at 20 uM by agarose gel electrophoresis; in short: as §2
[6] = tested on: DU-145; assay: Cytotoxicity against human DU145 cells in presence of 10% fetal bovine serum; type: functional, cell-based; in short: as §1
[7] = tested on: K562; assay: Cytotoxicity against human K562 cells in presence of 10% fetal bovine serum; type: functional, cell-based; in short: as §1
[8] = tested on: MCF7; assay: Cytotoxicity against human MCF7 cells in presence of 10% fetal bovine serum; type: functional; in short: as §1
[9] = target: T1, DNA topoisomerase 1 (Homo sapiens); assay: Inhibition of human recombinant topoisomerase 1 assessed as inhibition of relaxation of supercoiled pBR322 DNA at 20 uM by agarose gel electrophoresis; in short: as §3

Sequence of DNA topoisomerase 2-alpha (Homo sapiens) (P11388 whole entry): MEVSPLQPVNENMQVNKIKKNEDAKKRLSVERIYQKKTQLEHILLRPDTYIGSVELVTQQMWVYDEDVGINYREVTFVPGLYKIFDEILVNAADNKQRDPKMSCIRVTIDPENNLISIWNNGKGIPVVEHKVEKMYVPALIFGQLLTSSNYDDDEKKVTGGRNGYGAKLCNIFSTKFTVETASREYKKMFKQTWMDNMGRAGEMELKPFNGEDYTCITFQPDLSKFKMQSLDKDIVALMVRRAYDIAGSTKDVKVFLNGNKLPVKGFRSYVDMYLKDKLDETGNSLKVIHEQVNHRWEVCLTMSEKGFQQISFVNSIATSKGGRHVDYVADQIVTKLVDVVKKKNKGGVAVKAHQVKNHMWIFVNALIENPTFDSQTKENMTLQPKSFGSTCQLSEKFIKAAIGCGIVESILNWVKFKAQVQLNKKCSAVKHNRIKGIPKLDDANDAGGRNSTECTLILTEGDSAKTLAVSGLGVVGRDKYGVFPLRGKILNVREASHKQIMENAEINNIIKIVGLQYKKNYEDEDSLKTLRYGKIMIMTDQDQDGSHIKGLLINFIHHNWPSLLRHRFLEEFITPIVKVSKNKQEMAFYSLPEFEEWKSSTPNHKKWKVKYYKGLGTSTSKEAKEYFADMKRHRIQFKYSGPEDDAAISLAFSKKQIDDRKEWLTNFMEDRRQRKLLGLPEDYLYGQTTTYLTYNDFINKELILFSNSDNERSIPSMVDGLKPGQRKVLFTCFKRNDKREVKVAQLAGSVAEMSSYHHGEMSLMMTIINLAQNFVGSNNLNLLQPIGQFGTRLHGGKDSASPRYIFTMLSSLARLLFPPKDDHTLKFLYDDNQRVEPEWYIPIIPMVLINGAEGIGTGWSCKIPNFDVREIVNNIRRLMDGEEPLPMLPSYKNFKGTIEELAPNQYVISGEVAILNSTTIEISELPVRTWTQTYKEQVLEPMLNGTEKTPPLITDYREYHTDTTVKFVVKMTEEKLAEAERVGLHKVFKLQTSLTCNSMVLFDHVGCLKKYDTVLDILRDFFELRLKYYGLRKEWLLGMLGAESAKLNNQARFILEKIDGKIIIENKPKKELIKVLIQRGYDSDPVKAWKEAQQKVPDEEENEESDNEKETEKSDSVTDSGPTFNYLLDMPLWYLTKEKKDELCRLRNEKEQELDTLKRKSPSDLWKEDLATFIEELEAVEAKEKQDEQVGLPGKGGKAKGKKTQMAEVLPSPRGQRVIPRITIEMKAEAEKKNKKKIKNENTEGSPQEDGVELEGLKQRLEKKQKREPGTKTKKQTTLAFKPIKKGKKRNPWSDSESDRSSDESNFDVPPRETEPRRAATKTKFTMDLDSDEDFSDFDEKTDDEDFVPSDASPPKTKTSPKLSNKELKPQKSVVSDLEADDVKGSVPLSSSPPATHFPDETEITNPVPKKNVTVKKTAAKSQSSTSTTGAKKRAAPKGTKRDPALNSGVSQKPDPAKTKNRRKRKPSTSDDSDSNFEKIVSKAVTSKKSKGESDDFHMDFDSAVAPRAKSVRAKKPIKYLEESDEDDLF

Structure (SMILES) | IC50 [1] [µM] | IC50 [2] [µM] | inhibition [3] [%] | inhibition [4] [%] | inhibition [5] [%] | IC50 [6] [µM] | IC50 [7] [µM] | IC50 [8] [µM] | inhibition [9] [%]
Cc1ccc(-c2cc(-c3ccc(Cl)o3)cc(-c3ccsc3)n2)o1 | > 50 | > 50 | 62.6 | 9.1 | 34.7 | 18.5 | 23.3 | 1.42 | 
Clc1ccc(-c2cc(-c3ccoc3)cc(-c3ccsc3)n2)cc1 | > 100 | 4.14 | 20.5 | 0 |  | 37.6 | 0.73 | 56.1 | 
Clc1ccc(-c2cc(-c3ccc(Cl)o3)cc(-c3cccs3)n2)cc1 | 14.2 | 21.3 | 42.5 | 38.9 | 38.1 | 19.2 | 20.9 | 2.45 | 6.3
Cc1ccc(-c2cc(-c3ccoc3)cc(-c3ccsc3)n2)cc1 | 44.8 | 1.47 | 14.2 | 13.2 |  | 13 | 47.8 | 9.32 | 
COc1cc([C@@H]2c3cc4c(cc3[C@@H](O[C@@H]3O[C@@H]5CO[C@@H](C)O[C@H]5[C@H](O)[C@H]3O)[C@H]3COC(=O)[C@H]23)OCO4)cc(OC)c1O [ETOPOSIDE] | 1.29 | 1.57 |  |  |  | 2.45 | 2.84 | 1.66 | 
CC[C@@]1(O)C(=O)OCc2c1cc1n(c2=O)Cc2cc3ccccc3nc2-1 [CAMPTOTHECIN] | 0.64 | 0.63 |  |  |  | 0.94 | 0.08 | 0.05 | 
Clc1cccc(-c2cc(-c3ccc(Cl)o3)cc(-c3ccsc3)n2)c1 | 13.7 | 8.71 | 75.9 | 0 | 75.4 | 10.4 | 23 | 4.26 | 
Clc1cccc(-c2cc(-c3ccc(Cl)o3)cc(-c3cccs3)n2)c1 | 15.5 | 12.8 | 44.7 | 42 | 32.7 | 18.1 | 19.8 | 2.86 | 8.5
Clc1ccc(-c2cc(-c3cccnc3)nc(-c3ccsc3)c2)o1 | > 50 | > 50 | 86.5 | 0 | 60.8 | 21.6 | 21.7 | > 50 | 
Clc1ccc(-c2cc(-c3ccoc3)cc(-c3cccs3)n2)cc1 | 50 | 5.53 | 30.2 | 0 |  | 21.1 | 21.1 | 29.1 | 
Clc1ccc(-c2cc(-c3ccsc3)nc(-c3ccccc3Cl)c2)o1 | 4.57 | 8.07 | 64.1 | 0 | 59.5 | 19.3 | 17.2 | 1.71 | 
Clc1ccc(-c2cc(-c3ccsc3)nc(-c3ccccn3)c2)o1 | > 50 | 22.5 | 63.1 | 0 | 60.9 | 10.9 | 21.9 | 21 | 
